Data set [1] can be described thus: Cytotoxicity against human HepG2 cells assessed as reduction in cell viability after 48 hrs by MTT assay. It counts as cell-based. Summed up:
(§1)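 Cells seeded at 2 × 10^5 per well and allowed 24 h at 37°C, 5% CO2 to form a monolayer. Dilutions added in triplicate and incubated 48 h. MTT (2 mg/mL) then added for 4 h, followed by DMSO for 20 min at room temperature. Absorbance read at 550 nm; DMSO diluent and untreated cells served as negative controls. CC50 derived from the curve.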

In data set [2] the test system is Plasmodium falciparum. Description: Antiplasmodial activity against chloroquine-sensitive Plasmodium falciparum 3D7 infected in human red blood cells assessed as reduction in parasite growth after 48 hrs by Hoechst 33342 staining based flow cytometric analysis. It counts as functional, organism-based. Conditions: 3D7, 48 h. In outline:
(§2)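 Ring-stage cultures (>80% rings) at 1% parasitaemia in A+ human erythrocytes, 2% haematocrit. Medium RPMI 1640 with 10% A+ serum, 37°C, 5% CO2/5% O2. Compounds in DMSO at 1.56–100 µg/mL final, DMSO ≤1%. After 48 h, cells stained with Hoechst 33342 and 1×10^4 counted by flow cytometry. IC50 from logistic dose-response regression; three independent experiments in triplicate.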

Data set [3] relates to Plasmodium falciparum. Briefly: Antiplasmodial activity against the multidrug-resistant Plasmodium falciparum […] infected in human red blood cells assessed as reduction in parasite growth after 48 hrs by Hoechst 33342 staining based flow cytometric analysis. Type of data set: functional, organism-based. Summed up: as §2
A short description of data set [4]: Selectivity index, ratio of CC50 for human HepG2 cells to IC50 for multidrug-resistant Plasmodium falciparum […]. Conditions: read-out: Ratio CC50/IC50. Type of data set: toxicity. In outline: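 Selectivity index = HepG2 CC50 / FCR-3 IC50. CC50 from MTT assay after 48 h exposure, A550. IC50 from 48 h Hoechst 33342 flow-cytometry assay.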
In data set [5] the test system is Plasmodium yoelii. Briefly: Antiplasmodial activity against GFP-harboring Plasmodium yoelii sporozoites infected in human HepG2 cells expressing CD81 assessed as reduction in parasite growth treated every 24 hrs by DAPI staining-based fluorescence microscopic analysis. It counts as functional, organism-based. The following applies: HepG2, 24 h. In outline:
(§3)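 Collagen-coated wells seeded with HepG2 (P. berghei), HepG2-CD81 (P. yoelii) or primary human hepatocytes (P. falciparum). Sporozoites added: 5×10^3 to 1×10^4 per well to the cell lines, 2.5×10^4 per well to hepatocytes. Compounds given at infection: top 10 µg/mL plus seven serial dilutions, renewed at 3 h and then every 24 h. Cultures grown 40 h (cell lines) or 8 days (hepatocytes) at 37°C. Methanol-fixed, HSP70 immunolabelled, DAPI counterstained. IC50 from logistic regression; triplicate.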

Data set [6] deals with Plasmodium berghei. Briefly: Antiplasmodial activity against GFP-harboring Plasmodium berghei sporozoites infected in human HepG2 cells assessed as reduction in parasite growth treated every 24 hrs by DAPI staining-based fluorescence microscopic analysis. The following applies: HepG2, 24 h. Type of data set: functional, organism-based. In outline: as §3
The subject of data set [7] is Plasmodium falciparum. Briefly: Antiplasmodial activity against GFP-harboring Plasmodium falciparum sporozoites infected in human primary hepatocytes assessed as reduction in parasite growth treated every 24 hrs by DAPI staining-based fluorescence microscopic analysis. Type of data set: functional, organism-based. Summed up:
as §3

Data set [8] is described as follows: Cytotoxicity against human HepG2 cells expressing CD81 assessed as reduction in cell viability after 48 hrs by MTT assay. Type of data set: cell-based. In outline:
as §1

Data set [9] in a line: Cytotoxicity against human primary hepatocytes assessed as reduction in cell viability after 48 hrs by MTT assay. Type of data set: cell-based, Hepatocyte. In outline:
as §1

The nature of data set [10]: Selectivity index, ratio of CC50 for human HepG2 cells expressing CD81 to IC50 for GFP-expressing Plasmodium yoelii sporozoites. Type of data set: toxicity. Conditions: read-out: Ratio CC50/IC50. In outline:
(§4)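 Selectivity index = CC50 (matching cell) / IC50 (matching parasite). Cell–parasite pairs: HepG2-CD81 with P. yoelii, HepG2 with P. berghei, human hepatocytes with P. falciparum.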

Data set [11] is described as follows: Selectivity index, ratio of CC50 for human HepG2 cells to IC50 for GFP-expressing Plasmodium berghei sporozoites. It counts as toxicity. The following applies: read-out: Ratio CC50/IC50. Summed up: as §4
A short description of data set [12]: Selectivity index, ratio of CC50 for human primary hepatocytes to IC50 for GFP-expressing Plasmodium falciparum sporozoites. Type of data set: toxicity. Conditions: read-out: Ratio CC50/IC50. In outline:
as §4

In data set [13] the test system is Plasmodium yoelii. Briefly: Antiplasmodial activity against Plasmodium yoelii 17XNL sporozoites infected in BALB/c mouse assessed as parasite reduction at 100 mg/kg, po measured at day 1 to day 4 by […]. Type of data set: functional, organism-based. In outline:
(§5)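 BALB/c mice (6-8 weeks, 20-23 g), n=4 per hybrid group and n=5 per control. Dosed orally at 100 mg/kg (100 µL) on days -1, 0, +1 and +2. Vehicle was DMSO 100%; primaquine diphosphate given at 30 mg/kg daily. On day 0, 5 x 10^3 cryopreserved P. yoelii 17XNL sporozoites injected i.v. Parasitaemia read by Giemsa smear and SYBR Green flow cytometry. Groups compared by Kruskal-Wallis test.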

Data set [14] concerns Plasmodium yoelii. Briefly: Antiplasmodial activity against Plasmodium yoelii 17XNL sporozoites infected in BALB/c mouse assessed as decrease in parasitaemia in blood at 100 mg/kg, po measured at day 4 by […] relative to control. It counts as functional. Set-up: scale not given: the % may be the effect or the level left. In outline: as §5

Data set [15] relates to Plasmodium yoelii. Briefly: Antiplasmodial activity against Plasmodium yoelii 17XNL sporozoites infected in BALB/c mouse assessed as pre-patent time period of parasitaemia at 100 mg/kg, po measured at day 4 by […]. It counts as functional. Summed up:
as §5

Data set [16] deals with Mus musculus. Description: Acute toxicity in BALB/c mouse assessed as necrosis of liver at 500 mg/kg, po administered as single dose measured at day 14 by haematoxylin and eosin staining based microscopic analysis. Conditions: in vivo. It counts as organism-based. Summed up: (§6)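 Female BALB/c mice, groups of three, single oral dose; vehicle DMSO 100% for controls. Mice euthanised with CO2 on day 14, or earlier if suffering. Gross necropsy performed. Spleen, liver and kidney fixed in formaldehyde 37%, stained with haematoxylin and eosin and examined by light microscopy.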

The test system of data set [17] is Mus musculus. Briefly: Acute toxicity in BALB/c mouse assessed as necrosis of kidney at 500 mg/kg, po administered as single dose measured at day 14 by haematoxylin and eosin staining based microscopic analysis. Type of data set: organism-based. Conditions: in vivo. Summed up: as §6
The test system of data set [18] is Mus musculus. Briefly: Acute toxicity in BALB/c mouse assessed as ulcerated congestion in stomach at 500 mg/kg, po administered as single dose measured at day 14 by […]. The following applies: in vivo. It counts as organism-based. Summed up: as §6
The test system of data set [19] is Plasmodium berghei. Description: Potency index, ratio of primaquine IC50 to compound IC50 for GFP-expressing Plasmodium berghei sporozoites infected in human HepG2 cells. It counts as functional.
In data set [20] the test system is Plasmodium yoelii. Description: Antiplasmodial activity against Plasmodium yoelii 17XNL sporozoites infected in BALB/c mouse assessed as parasite burden at 100 mg/kg, po measured at day 4 by […] (reference value: 0.06%). Type of data set: functional. In outline:
as §5

Data set [21] deals with Plasmodium berghei. Description: Antiplasmodial activity against GFP-expressing gametocytes of Plasmodium berghei sporozoites in Anopheles stephensi mosquitoes feeded on blood from infected Swiss mouse assessed as reduction in number of oocysts in mosquito midgut at 100 mg/kg, ip pretreated for 1.5 hrs followed by blood feeding of mosquito and measured at 8 days post mosquitoes infection by fluorescence microscopic method relative to control. It counts as functional. Set-up: scale not given: the % may be the effect or the level left. In outline:
(§7)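 Swiss mice (female, 6 weeks) infected i.p. with PbGFP-infected red cells (200 µL, 3000 parasites/µL). Gametocytes monitored 4 days by Giemsa smear and exflagellation. Hybrid given i.p. at 100 mg/kg in DMSO 1.5 h before A. stephensi fed 1 h on mice with 1% gametocytes. Controls were untreated and DMSO-treated mice. Thirty mosquitoes per group dissected after 8 days. Midgut oocysts counted by fluorescence microscopy against control mosquitoes taken as 100%.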

The test system of data set [22] is Plasmodium berghei. Briefly: Antiplasmodial activity against GFP-expressing gametocytes of Plasmodium berghei sporozoites in Anopheles stephensi mosquitoes feeded on blood from infected Swiss mouse assessed as reduction in mosquito infection at 100 mg/kg, ip pretreated for 1.5 hrs followed by blood feeding of mosquito and measured at 8 days post mosquitoes infection by fluorescence microscopic method relative to control. Set-up: scale not given: the % may be the effect or the level left. It counts as functional. Summed up: as §7

Activity calls are given as the source filed them. The rule behind the calls is not given here.

Consider `CCN(CC)CCCC(C)Nc1ccnc2cc(Cl)ccc12` (stereo not drawn) [CHLOROQUINE], for which the CC50 at 48 h in data set [1] stood at 137 µM.
Consider `Cc1c(C(=O)NCCNc2ccnc3cc(Cl)ccc23)[n+]([O-])c2cc(Cl)ccc2[n+]1[O-]`, for which the 50% inhibitory concentration (IC50) turned out to be 0.52 µM in data set [2]; 0.4 µM in data set [3]; 14.6 µM in data set [5]; 10.1 µM in [6]; 6.39 µM in data set [7]. Moreover, the values for the cytotoxic concentration (CC50) at 48 h in [1], in [8] and in [9] were 21.8 µM, 69.9 µM and 61.1 µM, respectively. Also, the selectivity ratio in [4] stood at 54.6; in [10] it was 4.78; in data set [11], 2.15; in [12], 9.56.
Regarding `Cc1c(C(=O)NCCNc2ccnc3cc(Cl)ccc23)[n+]([O-])c2ccccc2[n+]1[O-]`, the results for the IC50 in data set [2] and in [3] were 0.78 µM and 1.9 µM, respectively. For the same molecule, the cytotoxic concentration (CC50) at 48 h in data set [1] is 58.2 µM. Also, the selectivity ratio in [4] was found to be 30.6.
Taken in the same sequence, the figures for `Cc1ccc2c(c1)[n+]([O-])c(C(=O)NCCNc1ccnc3cc(Cl)ccc13)c(C)[n+]2[O-]` were 0.57 µM, 2.24 µM, 31.4 µM and 14.
As to `COc1cc(NC(C)CCCN)c2ncccc2c1` (stereo not drawn) [PRIMAQUINE], the result in data set [13] was inactive. Further, the IC50 in data set [2] was 9.86 µM; in data set [3], 1.1 µM; in [5] it was 2.13 µM; in data set [6] it was 3.65 µM. In addition, the CC50 at 48 h in [1] turned out to be 120 µM; in data set [8], 69.8 µM. Also, the selectivity ratio was found to be 109 in data set [4], 32.8 in data set [10], 33 in [11] and 136 in data set [12]. Besides, the Activity in [14] was 100%; in [16], “Non-Toxic”; in [17], “Non-Toxic”; in data set [18] it was “Toxic”. In addition, the Time in data set [15] turned out to be 24 h.
`COc1cc(NC(C)CCCNC(=O)c2c(C)[n+]([O-])c3ccc(Cl)cc3[n+]2[O-])c2ncccc2c1` (stereo not drawn): the half-inhibitory concentration (IC50) in data set [2] came out at 62.6 µM; in data set [3], 36.1 µM; in data set [5], 5.71 µM; in data set [6], 1.14 µM; in data set [7], 3.64 µM. For the same molecule, the 50% cytotoxic concentration (CC50) at 48 h is 155 µM in data set [1], > 198 µM in data set [8] and > 198 µM in data set [9]. The selectivity ratio in [4] is 3.34; in [10] it was 34.7; in data set [11] it was 136; in data set [12] it was 54.5. The “Ratio IC50” value in [19] turned out to be 3.2. Moreover, the Activity in data set [20] worked out at 0.01%; in data set [21], 77%; in data set [22] it was 23%.
